The values that follow come from ChEMBL document CHEMBL2146467, “Generation and exploration of new classes of antitubercular agents: The optimization of oxazolines, oxazoles, thiazolines, thiazoles to imidazo[1,2-a]pyridines and isomeric 5,6-fused scaffolds” (Bioorg Med Chem, 2012).

pIC50: −log10 of the molar value. In brackets after ≈: the same amount, converted by molar mass.

For one data set, the system named is Vero. Kind of data set: Cytotoxicity against african green monkey Vero cells after 72 hrs by CellTiter assay. The conditions noted are these: Chlorocebus sabaeus. It is filed as cell-based.
The nature of data set [1]: Chemical stability in simulated gastric fluid assessed as compound remaining at 50 uM after 15 mins by LC/MS analysis. It is filed as physicochemical. The conditions noted are these: read-out: Stability.
Data set [2] deals with Mycobacterium tuberculosis. Description: Antimycobacterial activity against Mycobacterium tuberculosis H37Rv ATCC 27294 culture in 7H12 media after 7 days by microplate alamar blue assay. Type of data set: functional. The conditions noted are these: H37Rv ATCC 27294, 168 h. Summed up: (§1)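 Replicating Mtb H37Rv. The MIC is the concentration that inhibits growth of 90% of organisms. Media by line: GAS is glycerol-alanine-salts. GAST is iron-deficient glycerol-alanine-salts with Tween 80. 7H12 is 7H9 broth base with BSA, casein hydrolysate, catalase and palmitic acid. Values are reported in μM.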
In general terms: The colour change of resazurin is a common sign of viable cells or microbes.

Data set [3] relates to Mycobacterium tuberculosis. Description: microbe, parasite or virus in culture. It is filed as functional. The conditions noted are these: H37Rv.
Data set [4] deals with Mycobacterium tuberculosis. Kind of data set: Antimycobacterial activity against Mycobacterium tuberculosis H37Rv ATCC 27294 culture in GAS media after 7 days by microplate alamar blue assay. Type of data set: functional. The conditions noted are these: H37Rv ATCC 27294, 168 h. A digest of the protocol:
as §1

A short description of data set [5]: Metabolic stability in Sprague-Dawley rat liver microsomes assessed as compound remaining at 20 uM after 15 mins by LC/MS analysis. Type of data set: ADME, Microsome. The conditions noted are these: read-out: Stability.
The subject of data set [6] is Mycobacterium tuberculosis. Kind of data set: Antimycobacterial activity against Mycobacterium tuberculosis H37Rv ATCC 27294 culture in GAST media after 7 days by microplate alamar blue assay. It is filed as functional. The conditions noted are these: H37Rv ATCC 27294, 168 h. Summed up: as §1
For data set [7], the system named is Mycobacterium tuberculosis. Kind of data set: Antimycobacterial activity against isoniazid-,rifampin-,ethambutol-,kanamycin-,paraaminosalicylic acid-resistant Mycobacterium tuberculosis after 14 days. The conditions noted are these: 336 h. It is filed as functional.
For data set [8], the system named is Mycobacterium tuberculosis. Description: Antimycobacterial activity against drug-sensitive Mycobacterium tuberculosis isolate 2 after 14 days. Type of data set: functional. The conditions noted are these: isolate 2, 336 h.
The test system of another data set is Staphylococcus aureus. Kind of data set: Antibacterial activity against Staphylococcus aureus. Type of data set: functional.
In the next data set the test system is Mycobacterium kansasii. Description: Antimycobacterial activity against Mycobacterium kansasii. It is filed as functional.
Another data set has as its system Mycobacterium avium. Kind of data set: Antimycobacterial activity against Mycobacterium avium. Type of data set: functional.
The subject of the next data set is Escherichia coli. Description: Antibacterial activity against Escherichia coli. It is filed as functional.
Data set [9] concerns Mycobacterium tuberculosis. Kind of data set: Antimycobacterial activity against drug-sensitive Mycobacterium tuberculosis isolate 1 after 14 days. Type of data set: functional. The conditions noted are these: isolate 1, 336 h.
In data set [10] the test system is Mycobacterium tuberculosis. Kind of data set: Antimycobacterial activity against isoniazid-,rifampin-,ethambutol-,pyrazinamide-,streptomycin-,kanamycin-,paraaminosalicylic acid-resistant Mycobacterium tuberculosis after 14 days. The conditions noted are these: 336 h. It is filed as functional.

For orientation: pIC50 means −log10 of the IC50, conventionally taken in molar units. In the data set with Vero, `O=C(OCc1ccccc1)[C@@H]1COC(c2ccccc2)=N1` had a pIC50 of less than 3.89. Also, in [1], the remaining at 0.25 h, 50 µM is 1.7%. Besides, the MIC90 in [2] is 16.6 µM (≈ 4.67 µg/mL); in data set [3] it was 63 µM (≈ 17.7 µg/mL); in data set [4], 4.9 µM (≈ 1.38 µg/mL); in data set [6], 4.4 µM (≈ 1.24 µg/mL). Besides, the remaining at 0.25 h, 20 µM in data set [5] was found to be 2.8%.
Regarding `O=C(OCc1ccccc1)c1coc(-c2ccccc2)n1`, the MIC90 in [7] was determined as 1.1 µM (≈ 0.307 µg/mL); in [2], 3.9 µM (≈ 1.09 µg/mL); in data set [8] it was 2.2 µM (≈ 0.614 µg/mL); in data set [3], 37 µM (≈ 10.3 µg/mL); in data set [4] it was 5.7 µM (≈ 1.59 µg/mL); in data set [6], 0.49 µM (≈ 0.137 µg/mL). Also, the remaining at 0.25 h, 50 µM in [1] was 1.8%. Also, in data set [5], the remaining at 0.25 h, 20 µM is 2.7%.
As usually defined, the MIC is the smallest concentration in the dilution series that meets the test's criterion for growth inhibition. For `Cc1ccn2c(C(=O)NCc3ccccc3)c(C)nc2c1`, in the data set on Vero, the pIC50 was less than 3.89. The remaining at 0.25 h, 50 µM in data set [1] is 100%. The MIC against Staphylococcus aureus is more than 50 µM; in the data set on Mycobacterium kansasii, 1.3 µM (≈ 0.363 µg/mL); against Mycobacterium avium, 1.3 µM (≈ 0.363 µg/mL); against Escherichia coli it was more than 50 µM. In addition, the MIC90 is 2.3 µM (≈ 0.642 µg/mL) in data set [2], 54 µM (≈ 15.1 µg/mL) in [3], 0.7 µM (≈ 0.196 µg/mL) in [4] and 2 µM (≈ 0.559 µg/mL) in data set [6]. Besides, the remaining at 0.25 h, 20 µM in data set [5] was 90%.
Consider `O=C(NCc1ccccc1)c1coc(-c2ccccc2)n1`, for which the MIC90 is more than 40 µM in data set [2], more than 65 µM in data set [4] and 59 µM (≈ 16.4 µg/mL) in data set [6].
In the data set with Vero, `O=C(OCc1ccccc1)[C@@H]1CSC(c2ccccc2)=N1` had a pIC50 of less than 3.89. In addition, the MIC90 in data set [2] worked out at 11.6 µM (≈ 3.45 µg/mL); in data set [4], 12.9 µM (≈ 3.84 µg/mL); in data set [6], 3.5 µM (≈ 1.04 µg/mL).
Take `O=C(OCc1ccccc1)c1csc(-c2ccccc2)n1`: the MIC90 in [7] turned out to be 4.2 µM (≈ 1.24 µg/mL); in [2], 7.2 µM (≈ 2.13 µg/mL); in data set [8] it was 8.5 µM (≈ 2.51 µg/mL); in data set [4], 6 µM (≈ 1.77 µg/mL); in [6], 6.2 µM (≈ 1.83 µg/mL). In addition, the pIC50 with Vero was less than 3.89.
The compound `O=C(OCc1ccccc1)c1cc(-c2ccccc2)[nH]n1` showed a pIC50 in the data set on Vero of less than 3.89. In addition, the MIC90 is more than 38 µM in data set [2], 3.5 µM (≈ 0.974 µg/mL) in data set [4] and more than 64 µM in data set [6].
`O=C(OCc1ccccc1)c1cc(-c2ccccc2)on1`: in the data set with Vero, the pIC50 was less than 4.30. Also, the figures for the MIC90 in data set [2], in data set [3] and in [4] were 0.8 µM (≈ 0.223 µg/mL), 28 µM (≈ 7.82 µg/mL) and 2.2 µM (≈ 0.614 µg/mL), respectively.
For the compound `COc1ccc(-c2ccc(C(=O)OCc3ccccc3)cn2)cc1`, the MIC90 in data set [2] turned out to be 9.5 µM (≈ 3.03 µg/mL); in [4], 1.9 µM (≈ 0.607 µg/mL).
`Cc1ccn2c(C(=O)OCc3ccccc3)c(-c3ccccc3)nc2c1` gave a pIC50 in the data set with Vero of less than 4.30. Besides, the results for the MIC90 in [2], in data set [3] and in [4] were less than 0.195 µM, 21.7 µM (≈ 7.43 µg/mL) and less than 0.195 µM, respectively.
`Cc1ccn2c(C(=O)NCc3ccccc3)c(-c3ccccc3)nc2c1` had a pIC50 in the data set with Vero of less than 4.30. The MIC90 in data set [2] was 2.9 µM (≈ 0.99 µg/mL); in data set [3], more than 50 µM; in data set [4], 0.6 µM (≈ 0.205 µg/mL).
With `Cc1ccn2c(C(=O)OCc3ccccc3)c(C)nc2c1`, the MIC90 was less than 0.04 µM in data set [7]; less than 0.04 µM in [9]; less than 0.195 µM in data set [2]; less than 0.04 µM in [8]; 34.8 µM (≈ 9.76 µg/mL) in data set [3]; less than 0.195 µM in data set [4]. In data set [10], the MIC90 is less than 0.04 µM. This compound had a pIC50 in the data set with Vero of less than 4.30.
`Cc1nc2ncccn2c1C(=O)OCc1ccccc1` gave a pIC50 with Vero of less than 4.30. Besides, the MIC90 in data set [2] came to 4.7 µM (≈ 1.26 µg/mL); in data set [4] it was 2.3 µM (≈ 0.615 µg/mL).
Take `Cc1cc2nc(C)c(C(=O)OCc3ccccc3)n2c(C)n1`: the pIC50 with Vero was less than 4.30. In addition, the results for the MIC90 in [2] and in data set [4] were 5.3 µM (≈ 1.57 µg/mL) and 1.1 µM (≈ 0.325 µg/mL), respectively.
Compound `O=C(Nc1ccccc1)c1coc(-c2ccccc2)n1` gave a pIC50 in the data set with Vero of less than 3.89. Further, the values for the MIC90 in data set [3], in data set [4] and in [6] were 50 µM (≈ 13.2 µg/mL), 11 µM (≈ 2.91 µg/mL) and 28 µM (≈ 7.4 µg/mL), respectively.
`O=C(NC1CCCCC1)c1csc(-c2ccccc2)n1`: the remaining at 0.25 h, 50 µM in [1] is 3.3%. In addition, the MIC90 in [4] and in data set [6] was 15 µM (≈ 4.3 µg/mL) each time. The remaining at 0.25 h, 20 µM in data set [5] worked out at 3.3%.
In the case of `CCCCCCNC(=O)c1csc(-c2ccccc2)n1`, in [1], the remaining at 0.25 h, 50 µM was 0.1%. Besides, the MIC90 came to 14 µM (≈ 4.04 µg/mL) in [4] and 60 µM (≈ 17.3 µg/mL) in data set [6]. The remaining at 0.25 h, 20 µM in [5] came out at 18.9%.
With `CC(C)(C)OC(=O)c1coc(-c2ccccc2)n1`, the MIC90 in data set [4] and in data set [6] was more than 64 µM throughout. Moreover, the remaining at 0.25 h, 20 µM in [5] is 42%.
The compound `NNC(=O)c1ccncc1` [ISONIAZID] had a pIC50 with Vero of less than 3.89. Further, the MIC90 is 0.37 µM (≈ 0.0507 µg/mL) in data set [2], more than 512 µM in data set [3] and 0.22 µM (≈ 0.0302 µg/mL) in data set [4].
For `O=[N+]([O-])c1cn2c(n1)OC[C@@H](OCc1ccc(OC(F)(F)F)cc1)C2` [PRETOMANID], the MIC90 is 0.45 µM (≈ 0.162 µg/mL) in data set [7], 0.45 µM (≈ 0.162 µg/mL) in [9], more than 13.9 µM in data set [8] and 0.45 µM (≈ 0.162 µg/mL) in [10].
With `CO[C@H]1/C=C/O[C@@]2(C)Oc3c(C)c(O)c4c(O)c(c(/C=N/N5CCN(C)CC5)c(O)c4c3C2=O)NC(=O)/C(C)=C\C=C\[C@H](C)[C@H](O)[C@@H](C)[C@@H](O)[C@@H](C)[C@H](OC(C)=O)[C@@H]1C` [RIFAMPIN], the figures for the MIC90 in data set [2], in [4] and in data set [6] were 0.04 µM (≈ 0.0329 µg/mL), 0.09 µM (≈ 0.0741 µg/mL) and 0.2 µM (≈ 0.165 µg/mL), respectively.
